Screens deposited in PubChem by The Scripps Research Institute Molecular Screening Center.
PAFAH2 FP inh: PAFAH2 enzyme inhibitors, primary screen, biochemical, fluorescence polarization, human; Platelet-activating factor acetylhydrolase 2, cytoplasmic (Homo sapiens), Q99487; recombinant PAFAH2, FP-rhodamine activity probe; inhibition, % at 3.39 µM; 340,000 tested, 0.99% active;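 active means inhibition above the mean over all tested compounds plus 3 SD, cut at about 30% in these data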;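 further: inhibitors block probe labeling of enzyme so polarization drops; 0% = enzyme with DMSO and 100% = wells lacking PAFAH2 protein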
ASAP1 inh: inhibitors of human ASAP1 ArfGAP activity, primary screen, biochemical, fluorescence polarization; Arf-GAP with SH3 domain, ANK repeat and PH domain-containing protein 1 (Homo sapiens), …; ASAP1-stimulated ARF1 GTP hydrolysis, GDP FP detection; inhibition, % at 16.5 µM; 360,000 tested, 0.19% active; in the data active means inhibition above about 25%;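 further: 0% = vehicle with enzyme and substrate and 100% = no enzyme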
Target sequence (Q9ULH1 325-724 limits assumed): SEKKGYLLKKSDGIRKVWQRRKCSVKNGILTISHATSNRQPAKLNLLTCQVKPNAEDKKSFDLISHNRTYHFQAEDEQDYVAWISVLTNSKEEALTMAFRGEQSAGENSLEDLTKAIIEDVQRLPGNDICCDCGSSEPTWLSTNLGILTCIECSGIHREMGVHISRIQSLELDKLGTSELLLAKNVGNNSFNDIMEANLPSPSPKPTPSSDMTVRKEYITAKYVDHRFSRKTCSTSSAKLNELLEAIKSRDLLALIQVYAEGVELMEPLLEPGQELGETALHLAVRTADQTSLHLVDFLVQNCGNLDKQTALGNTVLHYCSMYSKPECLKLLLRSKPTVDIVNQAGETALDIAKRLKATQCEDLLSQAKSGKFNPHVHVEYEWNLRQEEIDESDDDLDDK
PAFAH1B2 inh: PAFAH1B2 enzyme inhibitors, primary screen, biochemical, fluorescence polarization, human | Platelet-activating factor acetylhydrolase IB subunit alpha2 (Homo sapiens), P68402 | recombinant PAFAH1B2, FP-rhodamine activity probe | inhibition, % at 3.39 µM | 340,000 tested, 1.2% active | AID 492953, 2010;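 active means inhibition above the mean of all tested compounds plus 3 SD, cut at about 24% in these data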;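 further: 0% = enzyme with DMSO and 100% = wells lacking PAFAH1B2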
ARFGAP1 inh: inhibitors of rat ARFGAP1 GAP activity, primary screen, biochemical, fluorescence polarization, GDP tracer | 360,000 tested, 0.26% active | inhibition, % at 16.5 µM | Arfgap1-stimulated ARF1 GTP hydrolysis, GDP FP detection | ADP-ribosylation factor GTPase-activating protein 1 (Rattus norvegicus), Q62848;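 active means inhibition above a per-plate limit, mean inhibition of low control wells plus 3 SD, cut at about 25% in these data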;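 further: 0% = DMSO wells with enzyme and 100% = wells lacking Arfgap1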
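Material – truncated rat Arfgap1 GAP domain · Buffer or medium – HEPES-based buffer, pH 7.5 · Reagent – human ARF1(Δ1-17)-GTP substrate · Dosing – 16.5 µM single point, 1.26% DMSO · Schedule – GTP hydrolysis reaction 2 h at 25 °C · Technique – GDP detection by fluorescence polarization · Benchmarks – No-Arfgap1 wells (100%) versus DMSO full-reaction wells (0%) · Repeats – single replicate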
pPAFAH inh: pPAFAH enzyme inhibitors, primary screen, biochemical, fluorescence polarization, human | Platelet-activating factor acetylhydrolase (Homo sapiens), Q13093 | recombinant pPAFAH, FP-rhodamine probe fluorescence polarization | AID 463082, 2010 | inhibition, % at 3.39 µM | 330,000 tested, 1.5% active;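 active means inhibition above the mean inhibition across the screen plus 3 SD, cut at about 25% in these data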;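 further: inhibitors block binding of the rhodamine activity-based probe so polarization drops; 0% = enzyme with DMSO and 100% = wells lacking pPAFAH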
PAFAH1B3 inh: PAFAH1B3 enzyme inhibitors, primary screen, biochemical, fluorescence polarization, human; inhibition, % at 3.39 µM; 340,000 tested, 0.28% active; recombinant PAFAH1B3, FP-rhodamine probe;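 active means inhibition above the screen-wide average of all tested compounds plus 3 SD, cut at about 25% in these data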;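 further: 0% = enzyme with DMSO only and 100% = wells lacking PAFAH1B3 protein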
Target sequence (Q15102 whole entry, looked up): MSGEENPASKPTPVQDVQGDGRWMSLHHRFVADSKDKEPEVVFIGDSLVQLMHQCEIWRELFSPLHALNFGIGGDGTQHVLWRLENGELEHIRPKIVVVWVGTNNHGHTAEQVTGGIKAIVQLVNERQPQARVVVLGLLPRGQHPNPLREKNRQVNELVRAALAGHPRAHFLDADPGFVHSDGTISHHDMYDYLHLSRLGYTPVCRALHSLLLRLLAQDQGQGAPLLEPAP
PAFAH2 confirm: PAFAH2 enzyme inhibitors, confirmation, biochemical, fluorescence polarization, human | 2,300 tested, 65% active | shares compounds with PAFAH2 FP inh | AID 493030, 2011 | inhibition, % at 3.39 µM | recombinant PAFAH2, FP-rhodamine activity probe;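 active means mean inhibition over three repeats above a set limit taken from the earlier primary screen, cut at about 30% in these data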;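 further: inhibitor blocks binding of rhodamine activity probe so polarization falls; 0% = enzyme with DMSO and 100% = wells lacking PAFAH2 protein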
* marks the source's active call; other numbers are inactive results; / = no result given. The list is not random: actives were taken first. Their share in the collection is about 2.8%.

SMILES | PAFAH2 FP inh | ASAP1 inh | PAFAH1B2 inh | ARFGAP1 inh | pPAFAH inh | PAFAH1B3 inh | PAFAH2 confirm
CCOc1ccc(C(=O)OCC(=O)Nc2cc(C)on2)cc1OCC | 77* | 10 | 6 | 3 | 5 | -2 | 63*
COc1ccc(CN2CCN(Cc3ccccc3F)CC2)cc1OC | -8 | 11 | -1 | -11 | 3 | 5 | /
CCN(CC)S(=O)(=O)c1ccc(O)c(C(=O)OCC(=O)NC23CC4CC(CC(C4)C2)C3)c1 | 77* | -3 | 14 | 5 | 5 | 2 | 68*
CC(NC(=O)OCc1ccccc1)c1ccccc1 (centres undefined) | 8 | -6 | 15 | -6 | 1 | 1 | /
COc1ccccc1C/C(N)=N/OC(=O)/C=C/c1ccccc1 | 69* | -13 | -1 | 5 | 3 | 13 | 72*
Cc1ccc(NC(=O)C2CCN(S(=O)(=O)c3ccc4c(c3)NC(=O)CO4)CC2)cc1 | -2 | -8 | 5 | -12 | 0 | 0 | /
CN(C)S(=O)(=O)c1cccc(NC(=O)COC(=O)c2ccc3c(c2)OCO3)c1 | 55* | 8 | 6 | -2 | 7 | -1 | 57*
Cn1c(=O)oc2cc(S(=O)(=O)NCCC(=O)NCc3ccc(F)cc3)ccc21 | -1 | 6 | 0 | 5 | 2 | 5 | /
COc1ccc(NC(=O)COC(=O)CC2CCCC2)cc1 | 58* | -11 | 3 | -9 | 20 | 4 | 47*
COc1cc(S(=O)(=O)NC(Cc2c[nH]c3ccccc23)C(=O)O)ccc1NC(C)=O (centres undefined) | -1 | -9 | 5 | 14 | -7 | 3 | /
CSCCC(NC(=O)c1ccc([N+](=O)[O-])cc1Cl)C(=O)OCC(=O)NC1CCCC(C)C1C (centres undefined) | 33* | -2 | 8 | -13 | 5 | -1 | 21
NC(=O)COC(=O)[C@@H]1CC(O)CN1S(=O)(=O)c1ccc2c(c1)OCCO2 (some centres undefined) | -3 | 6 | 4 | 3 | -2 | -4 | /
COc1ccc(Cl)cc1-c1noc([C@@H]2O[C@H](CO)[C@H](O)[C@H](O)[C@H]2O)n1 | / | 3 | / | -4 | / | / | /
O=C(COC(=O)/C=C/c1ccccc1Cl)NCCc1ccc(Cl)cc1Cl | 66* | -6 | 1 | -10 | 6 | 6 | 52*
CCOc1ccc(-n2cc(-c3ccccc3)c3c(N4CCOCC4)ncnc32)cc1 | 6 | -7 | 3 | -8 | 13 | 6 | /
Nc1ccc(S(=O)(=O)Nc2nccs2)cc1N=Nc1ccccc1[N+](=O)[O-] | 54* | 12 | 14 | 13 | / | 21 | 37*
CC(C)CNC(=O)COC(=O)c1ccccc1SCC(=O)NCC(C)C | 44* | -9 | 2 | 0 | 2 | 11 | 32*
O=C(COC(=O)C1CCCCC1)Nc1cccc(Br)c1 | 77* | -6 | -2 | -4 | 7 | 4 | 71*
C=CCOc1ccc(/C=C/C(=O)OCC(=O)NCC2CCCCC2)cc1 | 68* | -3 | -1 | 7 | 8 | 2 | 66*
CC(C)(C)c1ccc(OCC(=O)NNC(=S)NC(=O)c2ccco2)c(Br)c1 | -11 | 18 | 18 | 4 | 4 | 2 | /
C[C@@H]1CN([C@H](C)CO)C(=O)CCCn2nncc2CO[C@H]1CN(C)Cc1ccc2cccnc2c1 | / | 11 | / | 8 | / | / | /
CCc1cc2c(=O)oc(-c3ccc(F)cc3)nc2s1 | 82* | -7 | -6 | 1 | 14 | -2 | 84*
COc1ccc(/C=C/C(=O)OCC(=O)NCc2ccco2)c(OC)c1 | 74* | -6 | 1 | -1 | 13 | -1 | 69*
CCOC(=O)N1CCN(C(=O)c2ccc3nc(N4CCCCC4)sc3c2)CC1 | -6 | 8 | 0 | 13 | 4 | 2 | /
c1ccc(-c2cn(-c3ccccc3)c3ncnc(N4CCCCC4)c23)cc1 | -6 | 15 | 2 | 16 | 18 | 7 | /
SMILES | PAFAH2 FP inh | ASAP1 inh | PAFAH1B2 inh | ARFGAP1 inh | pPAFAH inh | PAFAH1B3 inh | PAFAH2 confirm
CCCCCCCCN1C(=O)[C@H](CC(=O)NCC2CCCCC2)C[C@@]2(C(=O)OC)CCCCC=C12 | / | 5 | / | 11 | / | / | /
O=C(COC(=O)c1ccc(O)cc1)NCCC1=CCCCC1 | 57* | -8 | 3 | -8 | 13 | 6 | 50*
COc1ccc(C(=O)OCC(=O)NCc2ccco2)cc1S(=O)(=O)N1CCN(c2cccc(Cl)c2)CC1 | 32* | 4 | 0 | 6 | 15 | 9 | 35*
O=C(COC(=O)c1cccs1)NCC1CCCCC1 | 79* | 1 | 3 | -7 | 5 | 4 | 82*
CCCCN1C(=O)C(CC(=O)NC(c2ccccc2)c2ccccc2)CC(C(=O)N(C(C)C)C(C)C)=C1C (centres undefined) | / | 11 | / | -3 | / | / | /
O=C(OCC(=O)N1CCc2ccccc2C1)c1ccc(O)cc1 | 47* | -2 | 10 | -2 | 3 | 11 | 30*
O=C(NCC(c1cccs1)N1CCOCC1)c1ccccc1NS(=O)(=O)c1ccc(Cl)c([N+](=O)[O-])c1 (centres undefined) | 43* | 8 | 17 | 2 | -3 | 13 | 81*
Cc1nc(Nc2ccc(C(=O)O)cc2)sc1-c1ccccc1 | 7 | -10 | 20 | 7 | 2 | 6 | /
O=C1C=C(Nc2ccccc2)C(=O)c2ccccc21 | -1 | 5 | 3 | 6 | 3 | 4 | /
Cc1nc2ccc(Cl)cn2c1[N+](=O)[O-] | / | -1 | / | 15 | / | / | /
O=C(COC(=O)CN1C(=O)c2ccccc2C1=O)Nc1ccccc1 | 5 | -19 | 5 | -11 | 5 | 11 | /
CCOC(=O)/C(=C\Nc1ccc(OCc2ccccc2)cc1)NC(=O)c1ccccc1 | / | -8 | / | 0 | / | / | /
Cc1nc(C)c(C(=O)OCC(=O)NCCc2ccc(F)cc2)s1 | 31* | 3 | 5 | -4 | / | -1 | 23
CC(=O)c1c(C)[nH]c(C(=O)OCC(=O)N2CCc3ccccc3C2)c1C | 30* | -12 | 3 | 1 | 0 | 9 | 22
CC(=O)N1CCN(C(=O)c2cccc(S(=O)(=O)N3CCN(c4ccccc4)CC3)c2)CC1 | 11 | 24 | -3 | -8 | 0 | 2 | /
Cc1cccc(C)c1NC(=O)COC(=O)c1ccc2[nH]c3c(c2c1)CCCC3 | 70* | -1 | -2 | 4 | 12 | 3 | 62*
